Series [1] can be described thus: Compound was evaluated for the ratio of apparent inactivation rate constant k2 to apparent binding constant Ki. The conditions noted are these: read-out: k2 / Ki. In short, it runs like this: (§1)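 Mercurial papain activated with L-cysteine for 45 min at 25 °C in 50 mM phosphate, 1 mM EDTA, pH 6.2. Papain (0.11 μM) was incubated at 25 °C and pH 6.2, in 20% CH3CN, with excess inhibitor. Aliquots taken about every 10 min were diluted 10-fold into buffer containing 2 mM Cbz-Gly-ONp. Residual activity was read at 340 nm, corrected for spontaneous hydrolysis, and analysed by Kitz–Wilson plot.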

Series [2] addresses T1, Papain (Carica papaya) (UniProt P00784).
T1 sequence (whole entry): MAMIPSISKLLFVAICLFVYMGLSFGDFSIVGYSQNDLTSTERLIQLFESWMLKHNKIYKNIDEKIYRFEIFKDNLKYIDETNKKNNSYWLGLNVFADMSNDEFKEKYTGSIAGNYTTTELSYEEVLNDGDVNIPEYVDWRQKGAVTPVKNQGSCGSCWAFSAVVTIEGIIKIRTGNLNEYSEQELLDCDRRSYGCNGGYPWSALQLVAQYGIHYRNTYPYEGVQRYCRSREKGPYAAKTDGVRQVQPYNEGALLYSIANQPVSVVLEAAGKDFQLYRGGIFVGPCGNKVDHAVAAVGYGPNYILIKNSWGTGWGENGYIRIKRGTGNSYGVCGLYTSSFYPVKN
Description: Compound was evaluated for papain inactivation. [I] is the inhibitor concentration; 1-8. The format is functional. The method, boiled down: as §1

The target of series [3] is T1, Papain (Carica papaya). Description: Compound was evaluated for papain inactivation. [I] is the inhibitor concentration; 0.05-1.08. In kind it is functional. The method, boiled down: as §1
Series [4] addresses T1, Papain (Carica papaya). Description: Compound was evaluated for papain inactivation. [I] is the inhibitor concentration; 60-500. The format is functional. In short, it runs like this:
as §1

Series [5] concerns the target T1, Papain (Carica papaya). Description: Compound was evaluated for papain inactivation. [I] is the inhibitor concentration; 6-35. The format is functional. In short, it runs like this: as §1
Series [6] addresses T1, Papain (Carica papaya). Description: Compound was evaluated for papain inactivation. [I] is the inhibitor concentration; 80-160. The format is functional. The method, boiled down:
as §1

Series [7] has as its target T1, Papain (Carica papaya). Description: Compound was evaluated for papain inactivation. [I] is the inhibitor concentration; 30-450. The format is functional. In short, it runs like this:
as §1

In series [8] the target is T1, Papain (Carica papaya). Description: Compound was evaluated for papain inactivation. [I] is the inhibitor concentration; 60-1000. The format is functional. The method, boiled down: as §1
Series [9] addresses T1, Papain (Carica papaya). Description: Compound was evaluated for papain inactivation. [I] is the inhibitor concentration; 1.42-10. In kind it is functional. The method, boiled down: as §1
Series [10] deals with T1, Papain (Carica papaya). The series can be described thus: Compound was evaluated for papain inactivation. [I] is the inhibitor concentration; 2-30. In kind it is functional. The method, boiled down: as §1
Series [11] addresses T1, Papain (Carica papaya). Description: Compound was evaluated for papain inactivation. [I] is the inhibitor concentration; 0.07-0.58. In kind it is functional. In short, it runs like this: as §1
In series [12] the target is T1, Papain (Carica papaya). Description: Compound was evaluated for papain inactivation. [I] is the inhibitor concentration; 0.87-10. The format is functional. The method, boiled down: as §1

As for `COC(=O)/C=C/CNC(=O)[C@H](Cc1ccccc1)NC(C)=O`, in series [1], the kinact/KI turned out to be 0.25 M⁻¹ s⁻¹. This molecule also displayed an I at Papain (Carica papaya) [2] of 1 mM.

As for `COC(=O)/C=C/CNC(=O)[C@@H](CC(C)C)NC(C)=O`, the kinact/KI in series [1] is 2.46 M⁻¹ s⁻¹. This molecule also came in with an I on Papain (Carica papaya) [3] of 0.056 mM.

At Papain (Carica papaya) [4], `CC(=O)NC(Cc1ccccc1)C(=O)NC/C=C/C#N` (stereo unspecified) gave an I of 60 µM. In addition, the kinact/KI in series [1] is 1.7 M⁻¹ s⁻¹.

As to `COC(=O)/C=C/CNC(=O)C(Cc1ccccc1)NC(C)=O` (stereo unspecified), the kinact/KI in series [1] is 26.1 M⁻¹ s⁻¹. For the same molecule, at Papain (Carica papaya) [5], the I was found to be 6 µM.

`CC(=O)NC(Cc1ccccc1)C(=O)NC/C=C/c1ccc([N+](=O)[O-])cc1` (stereo unspecified) returned an I on Papain (Carica papaya) [6] of 80 µM.

Consider `CC(=O)NC(Cc1ccccc1)C(=O)NC/C=C/C(=O)O` (stereo unspecified), for which the kinact/KI in series [1] was 5 M⁻¹ s⁻¹. The same molecule came in with an I at Papain (Carica papaya) [7] of 30 µM.

Take `CC(=O)NC(Cc1ccccc1)C(=O)NC/C=C/C(N)=O` (stereo unspecified): the kinact/KI in series [1] stood at 1.1 M⁻¹ s⁻¹. On Papain (Carica papaya) [8], this molecule came in with an I of 60 µM.

In turn, `COC(=O)/C=C/CNC(=O)c1ccccc1` displayed an I on Papain (Carica papaya) [9] of 1.42 mM. In addition, the kinact/KI in [1] was determined as 0.05 M⁻¹ s⁻¹.

As for `CC(=O)NC(Cc1ccccc1)C(=O)NC/C=C/S(C)(=O)=O` (stereo unspecified), the kinact/KI in series [1] was determined as 18.7 M⁻¹ s⁻¹. The molecule further returned an I on Papain (Carica papaya) [10] of 2 µM.

`COC(=O)/C=C/CNC(=O)[C@@H](CCSC)NC(C)=O`: in [1], the kinact/KI was determined as 2.06 M⁻¹ s⁻¹. The molecule further had an I on Papain (Carica papaya) [11] of 0.07 mM.

Turning to `COC(=O)/C=C/CNC(=O)CCc1ccccc1`, in series [1], the kinact/KI worked out at 0.23 M⁻¹ s⁻¹. In addition, at Papain (Carica papaya) [12], the I came to 0.87 mM.
